Source: ChEMBL document CHEMBL5260824, “9-Deazapurines as Broad-Spectrum Inhibitors of the ABC Transport Proteins P-Glycoprotein, Multidrug Resistance-Associated Protein 1, and Breast Cancer Resistance Protein” (J Med Chem, 2017)

Tests used:
[1] = biological target: T1, Multidrug resistance-associated protein 1 (Homo sapiens, UniProt P33527); assay: Inhibition of MRP1 (unknown origin)
[2] = biological target: T2, ATP-dependent translocase ABCB1 (Homo sapiens, UniProt P08183); assay: Inhibition of P-gp (unknown origin)
[3] = biological target: T2, ATP-dependent translocase ABCB1; assay: Inhibition of P-gp (unknown origin) incubated for 30 mins by calcein AM analysis
Procedure, shortened: (§1)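 A2780/ADR cells (doxorubicin-selected, P-gp overexpressing), about 30,000 per well in Krebs-HEPES buffer pH 7.4, incubated 30 min at 37 °C with compound (100 nM–100 µM added solutions). Calcein AM (3.125 µM solution added) then fluorescence read every 60 s at 37 °C, ex 485/em 520 nm; slope over minutes 5–30 plotted vs log concentration. Cyclosporine A 10 µM = 100% inhibition, buffer = 0%.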

[4] = biological target: T1, Multidrug resistance-associated protein 1; assay: Inhibition of MRP1 in human NCI-H69AR cells incubated for 180 mins in presence of daunorubicin by flow cytometry analysis; format: cell-based
Procedure, shortened: (§2)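 H69AR cells (doxorubicin-selected small cell lung cancer, RPMI-1640/20% FBS), about 60,000 per well, preincubated 15 min with compound (100 nM–100 µM added solutions, in unsupplemented medium), then daunorubicin (30 µM solution added); steady state after 180 min, 37 °C, 5% CO2. Cells resuspended; flow cytometry, 488 nm excitation, FL3 (≥670 nm). Reference inhibitor 75 at 10 µM = 100%; Imax relative to it.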

[5] = biological target: T3, Broad substrate specificity ATP-binding cassette transporter ABCG2 (Homo sapiens, UniProt Q9UNQ0); assay: Inhibition of BCRP (unknown origin) expressed in dog MDCK-II cells using pheophorbide A as substrate preincubated for 20 mins followed by substrate addition and measured after 120 mins by flow cytometry analysis; format: cell-based
T3 sequence (Q9UNQ0 whole entry): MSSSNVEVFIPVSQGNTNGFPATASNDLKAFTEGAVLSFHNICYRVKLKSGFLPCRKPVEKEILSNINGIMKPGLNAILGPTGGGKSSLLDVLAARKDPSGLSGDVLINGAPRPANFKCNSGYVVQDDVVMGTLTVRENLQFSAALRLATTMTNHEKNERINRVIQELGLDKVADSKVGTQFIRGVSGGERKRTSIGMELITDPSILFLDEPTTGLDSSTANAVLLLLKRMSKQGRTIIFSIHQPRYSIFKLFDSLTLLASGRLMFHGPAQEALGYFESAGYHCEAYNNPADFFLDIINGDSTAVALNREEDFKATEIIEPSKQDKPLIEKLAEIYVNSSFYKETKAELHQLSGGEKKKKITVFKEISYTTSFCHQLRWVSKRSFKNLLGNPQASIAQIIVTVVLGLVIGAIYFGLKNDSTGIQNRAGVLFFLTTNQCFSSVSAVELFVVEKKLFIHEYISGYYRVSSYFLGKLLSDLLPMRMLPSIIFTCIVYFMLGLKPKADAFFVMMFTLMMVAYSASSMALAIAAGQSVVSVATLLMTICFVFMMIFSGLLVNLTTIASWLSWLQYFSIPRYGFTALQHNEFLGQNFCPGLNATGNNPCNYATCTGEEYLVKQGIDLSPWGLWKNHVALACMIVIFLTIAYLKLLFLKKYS
Procedure, shortened: (§3)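 MDCK II cells transfected with human wild-type BCRP cDNA C-terminally fused to GFP, grown in DMEM/10% FBS. About 45,000 cells per well preincubated 20 min at 37 °C, 5% CO2 with compound (100 nM–100 µM added solutions), then pheophorbide A (5 µM solution added) for 120 min to steady state. Resuspended; flow cytometry, 488 nm excitation, FL3 (≥670 nm); GFP in FL1. Reference inhibitor 24 at 10 µM = 100%.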

P-gp (ABCB1) [6] = biological target: T4, P-gp (ABCB1) (Homo sapiens, UniProt P08183); assay: Inhibition of P-gp (unknown origin) at 10 uM incubated for 30 mins by calcein AM analysis relative to control; details: probe calcein AM; procedure, shortened: as §1
MRP1 [7] = biological target: T5, MRP1 (Homo sapiens, UniProt P33527); assay: Inhibition of MRP1 in human NCI-H69AR cells at 10 uM incubated for 180 mins in presence of daunorubicin by flow cytometry analysis relative to control; format: cell-based; details: probe daunorubicin; procedure, shortened: as §2
BCRP (ABCG2) = biological target: T6, BCRP (ABCG2) (Homo sapiens, UniProt Q9UNQ0); assay: Inhibition of BCRP (unknown origin) expressed in dog MDCK-II cells at 10 uM using pheophorbide A as substrate preincubated for 20 mins followed by substrate addition and measured after 120 mins by flow cytometry analysis relative to control; format: cell-based; details: probe pheophorbide A; procedure, shortened: as §3
T6 sequence (Q9UNQ0 whole entry): T3 sequence (Q9UNQ0 whole entry)

P-gp (ABCB1) [8] = biological target: T4, P-gp (ABCB1); assay: Inhibition of P-gp (unknown origin) expressed in dog MDCK-MDR1cells assessed as maximum inhibition at 10 uM by calcein AM accumulation assay relative to control; format: cell-based; details: MDCK-MDR1 cells, probe calcein AM
MRP1 [9] = biological target: T5, MRP1; assay: Inhibition of MRP1 in human NCI-H69AR cells assessed as maximum inhibition at 10 uM incubated for 180 mins in presence of daunorubicin by flow cytometry analysis relative to control; format: cell-based; details: probe daunorubicin; procedure, shortened: as §2
[10] = biological target: T3, Broad substrate specificity ATP-binding cassette transporter ABCG2; assay: Inhibition of BCRP (unknown origin)
Procedure, shortened: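 Pheophorbide A accumulation in MDCK II cells transfected with human wild-type BCRP cDNA C-terminally linked to GFP, ~45,000 cells/well. Compound (100 nM–100 µM) preincubated 20 min at 37 °C, 5% CO2. Pheophorbide A stock 5 µM added, then 120 min to steady state. Flow cytometry read-out: FL3 (≥670 nm, 488 nm excitation).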

[11] = biological target: T1, Multidrug resistance-associated protein 1; assay: Inhibition of MRP1 (unknown origin) measured for 2 hrs

T4 sequence (P08183 whole entry): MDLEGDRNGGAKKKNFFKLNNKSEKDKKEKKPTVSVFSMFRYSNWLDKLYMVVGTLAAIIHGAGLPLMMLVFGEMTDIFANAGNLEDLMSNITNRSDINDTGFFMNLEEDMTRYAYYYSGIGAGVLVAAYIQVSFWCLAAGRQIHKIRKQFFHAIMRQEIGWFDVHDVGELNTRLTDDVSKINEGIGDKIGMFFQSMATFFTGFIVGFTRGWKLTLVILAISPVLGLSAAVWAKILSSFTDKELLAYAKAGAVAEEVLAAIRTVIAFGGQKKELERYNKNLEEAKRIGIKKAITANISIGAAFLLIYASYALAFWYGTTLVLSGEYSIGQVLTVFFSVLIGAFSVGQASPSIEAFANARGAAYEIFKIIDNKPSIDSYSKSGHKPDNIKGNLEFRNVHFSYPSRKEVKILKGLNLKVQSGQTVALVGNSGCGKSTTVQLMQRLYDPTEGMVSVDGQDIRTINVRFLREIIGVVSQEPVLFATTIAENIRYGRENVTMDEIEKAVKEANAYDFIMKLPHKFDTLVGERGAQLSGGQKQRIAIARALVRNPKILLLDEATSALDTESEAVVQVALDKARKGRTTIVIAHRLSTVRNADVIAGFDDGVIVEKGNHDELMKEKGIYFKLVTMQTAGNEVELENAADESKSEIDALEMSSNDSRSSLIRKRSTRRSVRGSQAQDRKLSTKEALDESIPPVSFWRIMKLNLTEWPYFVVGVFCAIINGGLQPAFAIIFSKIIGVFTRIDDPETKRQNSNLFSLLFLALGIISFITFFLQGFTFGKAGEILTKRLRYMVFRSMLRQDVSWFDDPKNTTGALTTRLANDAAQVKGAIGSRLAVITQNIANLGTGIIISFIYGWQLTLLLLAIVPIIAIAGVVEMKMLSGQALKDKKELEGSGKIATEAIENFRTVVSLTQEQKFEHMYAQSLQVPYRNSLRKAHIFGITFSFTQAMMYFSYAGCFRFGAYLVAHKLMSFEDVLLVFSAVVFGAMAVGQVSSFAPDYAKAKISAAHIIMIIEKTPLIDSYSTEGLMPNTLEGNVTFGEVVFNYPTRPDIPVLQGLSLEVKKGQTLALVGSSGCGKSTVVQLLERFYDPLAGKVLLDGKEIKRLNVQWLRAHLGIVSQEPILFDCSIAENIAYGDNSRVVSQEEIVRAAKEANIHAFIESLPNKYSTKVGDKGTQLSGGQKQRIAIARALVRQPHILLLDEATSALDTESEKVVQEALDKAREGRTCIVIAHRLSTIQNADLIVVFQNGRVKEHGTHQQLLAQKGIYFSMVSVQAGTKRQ
T2 sequence (P08183 whole entry): as above
T5 sequence (P33527 whole entry): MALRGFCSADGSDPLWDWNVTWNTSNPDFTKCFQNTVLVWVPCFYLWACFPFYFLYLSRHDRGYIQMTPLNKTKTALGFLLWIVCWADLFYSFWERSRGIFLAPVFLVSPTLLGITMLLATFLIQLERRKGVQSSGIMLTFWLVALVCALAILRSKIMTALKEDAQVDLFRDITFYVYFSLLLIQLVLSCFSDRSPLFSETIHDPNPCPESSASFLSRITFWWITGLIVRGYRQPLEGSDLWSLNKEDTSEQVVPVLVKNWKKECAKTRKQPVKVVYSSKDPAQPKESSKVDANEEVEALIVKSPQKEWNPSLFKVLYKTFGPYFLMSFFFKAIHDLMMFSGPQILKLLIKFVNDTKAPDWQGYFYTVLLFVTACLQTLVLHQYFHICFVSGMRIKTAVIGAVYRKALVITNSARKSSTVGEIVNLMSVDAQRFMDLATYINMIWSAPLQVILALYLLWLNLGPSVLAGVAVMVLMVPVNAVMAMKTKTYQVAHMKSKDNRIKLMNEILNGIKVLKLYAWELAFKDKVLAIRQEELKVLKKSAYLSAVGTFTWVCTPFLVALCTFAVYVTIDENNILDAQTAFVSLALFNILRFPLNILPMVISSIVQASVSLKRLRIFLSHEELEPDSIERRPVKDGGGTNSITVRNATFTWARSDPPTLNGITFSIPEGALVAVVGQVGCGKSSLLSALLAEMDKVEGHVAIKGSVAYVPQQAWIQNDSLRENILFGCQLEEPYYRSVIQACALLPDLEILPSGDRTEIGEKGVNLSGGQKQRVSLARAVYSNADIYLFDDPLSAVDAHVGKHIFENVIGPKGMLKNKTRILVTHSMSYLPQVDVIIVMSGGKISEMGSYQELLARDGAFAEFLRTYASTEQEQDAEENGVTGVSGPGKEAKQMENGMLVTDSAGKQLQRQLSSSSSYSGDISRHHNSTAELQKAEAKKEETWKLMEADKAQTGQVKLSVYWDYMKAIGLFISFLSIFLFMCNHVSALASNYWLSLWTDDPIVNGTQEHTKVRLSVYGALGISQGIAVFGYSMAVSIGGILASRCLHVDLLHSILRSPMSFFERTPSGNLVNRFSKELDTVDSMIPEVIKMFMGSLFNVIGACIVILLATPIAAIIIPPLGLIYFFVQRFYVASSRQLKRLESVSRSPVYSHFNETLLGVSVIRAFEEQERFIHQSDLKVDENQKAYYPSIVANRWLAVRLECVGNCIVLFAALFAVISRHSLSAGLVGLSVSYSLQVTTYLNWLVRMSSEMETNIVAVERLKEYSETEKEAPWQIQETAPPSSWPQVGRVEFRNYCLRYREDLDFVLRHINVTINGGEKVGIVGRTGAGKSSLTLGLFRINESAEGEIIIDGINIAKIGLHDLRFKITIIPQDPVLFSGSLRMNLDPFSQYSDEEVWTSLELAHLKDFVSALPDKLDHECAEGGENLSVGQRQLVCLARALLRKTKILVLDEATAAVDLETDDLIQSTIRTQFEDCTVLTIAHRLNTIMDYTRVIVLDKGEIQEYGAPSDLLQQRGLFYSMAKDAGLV
T1 sequence (P33527 whole entry): as above

| IC50 [1] [nM] | IC50 [2] [nM] | IC50 [3] [nM] | IC50 [4] [nM] | IC50 [5] [nM] | inhibition at 0.5 h, 10 µM (P-gp (ABCB1) [6]) [%] | inhibition at 3 h, 10 µM (MRP1 [7]) [%] | inhibition at 2 h, 10 µM (BCRP (ABCG2)) [%] | inhibition at 10 µM (P-gp (ABCB1) [8]) [%] | inhibition at 3 h, 10 µM (MRP1 [9]) [%] | IC50 [11] [nM] | SMILES | IC50 [10] [nM] |
| --- | --- | --- | --- | --- | --- | --- | --- | --- | --- | --- | --- | --- |
| – | – | 9490 | 363 | 6080 | > 25 | > 25 | > 25 | 30 | 60 | – | c1ccc(CN2CCN(c3ncnc4c3[nH]c3ccccc34)CC2)cc1 | – |
| – | – | 13900 | 322 | 14600 | > 25 | > 25 | > 25 | – | – | – | N#Cc1c2n(c3c(N4CCN(Cc5ccc6c(c5)OCO6)CC4)ncnc13)CCCC2 | – |
| – | – | 19100 | 327 | 37900 | > 25 | > 25 | > 25 | – | – | – | COc1ccccc1-n1cc(C#N)c2ncnc(N3CCN(Cc4ccccc4)CC3)c21 | – |
| – | – | 5710 | 1020 | 23700 | > 25 | > 25 | > 25 | – | – | – | N#Cc1c2n(c3c(N4CCN(Cc5ccc6c(c5)OCO6)CC4)ncnc13)CCCCC2 | – |
| – | – | 1280 | 328 | – | > 25 | > 25 | > 25 | – | – | – | N#Cc1cn(-c2ccccc2)c2c(N3CCN(CCc4c[nH]c5ccccc45)CC3)ncnc12 | – |
| – | – | 1640 | 524 | 1390 | > 25 | > 25 | > 25 | – | – | – | N#Cc1cn(CCc2ccccc2)c2c(N3CCN(CCc4c[nH]c5ccccc45)CC3)ncnc12 | – |
| – | – | 10700 | 345 | 11600 | > 25 | > 25 | > 25 | 30 | 60 | – | c1ccc(CCN2CCN(c3ncnc4c3[nH]c3ccccc34)CC2)nc1 | – |
| – | – | – | 169 | 6060 | > 25 | > 25 | > 25 | 30 | 60 | – | O=C(c1ccco1)N1CCN(c2ncnc3c2[nH]c2ccccc23)CC1 | – |
| – | – | 7290 | 859 | – | > 25 | > 25 | > 25 | – | – | – | CCOc1ccc(-n2cc(C#N)c3ncnc(N4CCN(Cc5ccccc5)CC4)c32)cc1 | – |
| – | – | 4480 | 405 | 4070 | > 25 | > 25 | > 25 | – | – | – | N#Cc1cn(Cc2ccccc2)c2c(N3CCN(CCc4c[nH]c5ccccc45)CC3)ncnc12 | – |
| – | – | 3920 | 717 | 7930 | > 25 | > 25 | > 25 | 30 | 60 | – | c1ccc2c(c1)[nH]c1c(N3CCN(Cc4ccc5c(c4)OCO5)CC3)ncnc12 | – |
| – | – | – | 146 | 1100 | > 25 | > 25 | > 25 | 30 | 60 | – | c1ccc(N2CCN(c3ncnc4c3[nH]c3ccccc34)CC2)cc1 | – |

Further lines, the molecule ahead of its results:

| SMILES | IC50 [1] [nM] | IC50 [2] [nM] | IC50 [3] [nM] | IC50 [4] [nM] | IC50 [5] [nM] | inhibition at 0.5 h, 10 µM (P-gp (ABCB1) [6]) [%] | inhibition at 3 h, 10 µM (MRP1 [7]) [%] | inhibition at 2 h, 10 µM (BCRP (ABCG2)) [%] | inhibition at 10 µM (P-gp (ABCB1) [8]) [%] | inhibition at 3 h, 10 µM (MRP1 [9]) [%] | IC50 [11] [nM] | IC50 [10] [nM] |
| --- | --- | --- | --- | --- | --- | --- | --- | --- | --- | --- | --- | --- |
| COc1cc(N(C)C(=O)Cc2cccc(-n3c(=O)c4c(C)onc4c4c(Cl)cccc43)c2)cc(OC)c1OC | 320 | 1330 | – | – | – | – | – | – | – | – | – | – |
| N#Cc1c2n(c3c(N4CCN(CCc5c[nH]c6ccccc56)CC4)ncnc13)CCCC2 | – | – | 5620 | 344 | 3410 | > 25 | 25 | > 25 | – | – | – | 3410 |
| COc1cc2c(cc1OC)CN(CCn1c(-c3ccc(N(C)C)cc3)nc3ccc([N+](=O)[O-])cc3c1=O)CC2 | – | 600 | – | – | – | – | – | – | – | – | 400 | – |
| COc1ccc(C(=O)/C=C/c2ccc(OC)c(OC)c2)c(OC(=O)c2ccccc2OC)c1 | – | 2160 | – | – | – | – | – | – | – | – | – | – |
| c1ccc(N2CCN(c3ncnc4c3[nH]c3ccccc34)CC2)nc1 | – | – | 5000 | 495 | 1810 | > 25 | > 25 | > 25 | 30 | – | – | – |
| N#Cc1cn(Cc2ccccc2)c2c(NCCCc3ccccc3)ncnc12 | 790 | 14000 | – | – | – | – | – | – | – | – | – | 20400 |
| c1ccc2c(CCN3CCN(c4ncnc5c4[nH]c4ccccc45)CC3)c[nH]c2c1 | – | – | 3500 | 921 | 6210 | > 25 | > 25 | > 25 | 30 | 60 | – | – |
| c1ccc(C(c2ccccc2)N2CCN(c3ncnc4c3[nH]c3ccccc34)CC2)cc1 | – | – | 2330 | 409 | 1380 | > 25 | > 25 | > 25 | 30 | 60 | – | – |
| N#Cc1cn(C2CC2)c2c(N3CCN(CCc4c[nH]c5ccccc45)CC3)ncnc12 | – | – | 3850 | 316 | 18900 | > 25 | > 25 | > 25 | – | – | – | – |
